Values joined by “and” are separate entries in the source; they are usually repeats but may differ in a detail not shown here. Equal entries are not always repeated.
Key:
Type in all cases: ADME, organism-based
Rattus norvegicus [1] = test: Distribution of radioactivity in rat brain hypothalamus 120 min after intravenous administration of iodine labeled compound; details: in vivo, 2 h
Summary of the method: (§1)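 Male Sprague–Dawley rats (225–300 g) under ketamine received 10 µCi radioligand iv (tail vein) in 10% EtOH/saline. Hypothalamus, prefrontal cortex, striatum, pons and cerebellum were dissected, weighed and gamma-counted. % injected dose/g was taken from decay-corrected counts versus diluted dose. Mean ± SE and range, n=5 (5, 30 min) or 4 (60, 120 min).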

Rattus norvegicus [2] = test: Distribution of radioactivity in rat brain region pons 60 min after intravenous administration of iodine labeled compound in presence of reboxetine blocker in study 2; details: in vivo, 1 h
Summary of the method: (§2)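 Male Sprague–Dawley rats (250–300 g), ketamine-anesthetized. Blocker (2 mg/kg) or none was given iv 15 min before tail-vein radioligand (10 µCi in 0.2 mL 10% EtOH/saline). Rats were killed at 60 min with im pentobarbital. Brain regions were dissected, weighed and gamma-counted. % dose/g was taken from decay-corrected, background-subtracted counts versus the injected dose.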

Rattus norvegicus [3] = test: Distribution of radioactivity in rat brain 60 min after intravenous administration of iodine labeled compound; details: in vivo, 1 h
Rattus norvegicus [4] = test: Ratio of distribution of radioactivity in rat brain region prefrontal cortex and cerebellum 60 min after intravenous administration of iodine labeled compound in absence of blocker in study 2; details: in vivo, 1 h
Rattus norvegicus [5] = test: Ratio of distribution of radioactivity in rat brain region prefrontal cortex and cerebellum 60 min after intravenous administration of iodine labeled compound in presence of RTI-113 blocker in study 1; details: in vivo, 1 h
Rattus norvegicus [6] = test: Ratio of distribution of radioactivity in rat brain prefrontal cortex and cerebellum 60 min after intravenous administration of iodine labeled compound; details: in vivo, 1 h
Summary of the method: (§3)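 Male Sprague–Dawley rats (225–300 g) under ketamine anaesthesia were given [123I]ZIENT (10 μCi) in 0.2 mL 10% EtOH/0.9% NaCl into the tail vein, with a saline flush. Hypothalamus, prefrontal cortex, striatum, pons and cerebellum were dissected and gamma-counted. % injected dose/g came from decay-corrected counts against the diluted injected dose, and region/cerebellum ratios were taken from these. Mean ± SE, n=4–5.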

Rattus norvegicus [7] = test: Distribution of radioactivity in rat brain prefrontal cortex 60 min after intravenous administration of iodine labeled compound; details: in vivo, 1 h; summary of the method: as §1
Rattus norvegicus [8] = test: Distribution of radioactivity in rat testis 5 min after intravenous administration of iodine labeled compound; details: in vivo
Summary of the method: (§4)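 Tail-vein injection of [123I]ZIENT (10 μCi in 0.2 mL 10% EtOH/0.9% NaCl, then 0.4 mL saline flush) into ketamine-anaesthetised male Sprague–Dawley rats (225–300 g). Animals were killed by cardiac excision at set times. Organs were excised, rinsed, blotted, weighed and gamma-counted. % dose/g was calculated against diluted aliquots of injectate. Mean ± SE, n=4–5.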

Rattus norvegicus [9] = test: Distribution of radioactivity in rat brain region striatum 60 min after intravenous administration of iodine labeled compound in absence of blocker in study 1; details: in vivo, 1 h
Summary of the method: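 Male Sprague–Dawley rats (250–300 g), ketamine-anaesthetised, received [123I]ZIENT (10 μCi) in 0.2 mL 10% ethanol/0.9% NaCl via the tail vein. […] Rats were killed at 60 min with pentobarbital, brain regions dissected and gamma-counted. Values are % dose/g from decay-corrected, background-subtracted counts against the diluted injected dose.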

Rattus norvegicus [10] = test: Distribution of radioactivity in rat brain region cerebellum 60 min after intravenous administration of iodine labeled compound in presence of RTI-113 blocker in study 2; details: in vivo, 1 h; summary of the method: as §2
Rattus norvegicus [11] = test: Ratio of distribution of radioactivity in rat brain hypothalamus and cerebellum 30 min after intravenous administration of iodine labeled compound; details: in vivo, 0.5 h; summary of the method: as §3
Rattus norvegicus [12] = test: Distribution of radioactivity in rat brain hypothalamus 30 min after intravenous administration of iodine labeled compound; details: in vivo, 0.5 h; summary of the method: as §1
Rattus norvegicus [13] = test: Distribution of radioactivity in rat blood 5 min after intravenous administration of iodine labeled compound; details: in vivo
Summary of the method: (§5)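 Male Sprague–Dawley rats (225–300 g) under ketamine received 10 µCi radioligand in 0.2 mL 10% EtOH/0.9% NaCl via tail vein, then a saline flush. Killed by cardiac excision at set times. Organs were excised, weighed and gamma-counted. % dose/g was taken against diluted injectate. Mean ± SE and range, n=4 (5 min) or 5 (30–120 min).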

Rattus norvegicus [14] = test: Distribution of radioactivity in rat liver 60 min after intravenous administration of iodine labeled compound; details: in vivo, 1 h; summary of the method: as §4
Rattus norvegicus [15] = test: Distribution of radioactivity in rat brain striatum 30 min after intravenous administration of iodine labeled compound; details: in vivo, 0.5 h; summary of the method: as §3
Rattus norvegicus [16] = test: Ratio of distribution of radioactivity in rat brain prefrontal cortex and cerebellum 120 min after intravenous administration of iodine labeled compound; details: in vivo, 2 h; summary of the method: as §3
Rattus norvegicus [17] = test: Distribution of radioactivity in rat brain region hypothalamus 60 min after intravenous administration of iodine labeled compound in absence of blocker in study 1; details: in vivo, 1 h; summary of the method: as §2
Rattus norvegicus [18] = test: Distribution of radioactivity in rat kidney 30 min after intravenous administration of iodine labeled compound; details: in vivo, 0.5 h; summary of the method: as §4
Rattus norvegicus [19] = test: Distribution of radioactivity in rat brain region prefrontal cortex 60 min after intravenous administration of iodine labeled compound in presence of reboxetine blocker in study 2; details: in vivo, 1 h; summary of the method: as §2
Rattus norvegicus [20] = test: Distribution of radioactivity in rat brain cerebellum 60 min after intravenous administration of iodine labeled compound; details: in vivo, 1 h; summary of the method: as §1
Rattus norvegicus [21] = test: Distribution of radioactivity in rat brain region cerebellum 60 min after intravenous administration of iodine labeled compound in absence of blocker in study 1; details: in vivo, 1 h; summary of the method: as §2
Rattus norvegicus [22] = test: Distribution of radioactivity in rat blood 30 min after intravenous administration of iodine labeled compound; details: in vivo, 0.5 h; summary of the method: as §5
Rattus norvegicus [23] = test: Distribution of radioactivity in rat brain pons 5 min after intravenous administration of iodine labeled compound; details: in vivo; summary of the method: as §1
Rattus norvegicus [24] = test: Distribution of radioactivity in rat kidney 60 min after intravenous administration of iodine labeled compound; details: in vivo, 1 h; summary of the method: as §4
Rattus norvegicus [25] = test: Ratio of distribution of radioactivity in rat brain striatum and cerebellum 60 min after intravenous administration of iodine labeled compound; details: in vivo, 1 h
Summary of the method: (§6)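 Male Sprague–Dawley rats (225–300 g), ketamine anesthesia, injected via tail vein with [123I]ZIENT (10 μCi in 0.2 mL 10% EtOH/0.9% NaCl, 0.4 mL saline flush). Killed at 5, 30, 60 or 120 min. Striatum and cerebellum dissected, weighed, γ-counted. Decay-corrected %injected dose/g taken against diluted injectate. Ratio is striatum over cerebellum. Four or five rats per time point, mean ± standard error.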

Rattus norvegicus [26] = test: Distribution of radioactivity in rat liver 120 min after intravenous administration of iodine labeled compound; details: in vivo, 2 h; summary of the method: as §4
Rattus norvegicus [27] = test: Distribution of radioactivity in rat brain region prefrontal cortex 60 min after intravenous administration of iodine labeled compound in absence of blocker in study 2; details: in vivo, 1 h; summary of the method: as §2
Rattus norvegicus [28] = test: Distribution of radioactivity in rat heart 5 min after intravenous administration of iodine labeled compound; details: in vivo; summary of the method: as §4
Rattus norvegicus [29] = test: Distribution of radioactivity in rat brain 30 min after intravenous administration of iodine labeled compound; details: in vivo, 0.5 h
Rattus norvegicus [30] = test: Ratio of distribution of radioactivity in rat brain region striatum and cerebellum 60 min after intravenous administration of iodine labeled compound in presence of reboxetine blocker in study 2; details: in vivo, 1 h
Rattus norvegicus [31] = test: Distribution of radioactivity in rat brain striatum 5 min after intravenous administration of iodine labeled compound; details: in vivo; summary of the method: as §3
Rattus norvegicus [32] = test: Distribution of radioactivity in rat brain prefrontal cortex 5 min after intravenous administration of iodine labeled compound; details: in vivo; summary of the method: as §1
Rattus norvegicus [33] = test: Ratio of distribution of radioactivity in rat brain striatum and cerebellum 5 min after intravenous administration of iodine labeled compound; details: in vivo; summary of the method: as §6

COC(=O)[C@@H]1C2CCC(C[C@@H]1c1ccc(/C=C\I)cc1)N2 (stereo partly drawn)
Distribution (dose/g) (Rattus norvegicus [1]): 0.59% | Distribution (dose/g) (Rattus norvegicus [2]): 0.53% | Distribution (dose/g) (Rattus norvegicus [3]): 0.62% | Distribution (dose/g) (Rattus norvegicus [4]): 3.89% | Distribution (dose/g) (Rattus norvegicus [5]): 3.12% | Distribution (dose/g) (Rattus norvegicus [6]): 3.28% | Distribution (dose/g) (Rattus norvegicus [7]): 0.82% | Distribution (dose/g) (Rattus norvegicus [8]): 0.21% | Distribution (dose/g) (Rattus norvegicus [9]): 0.76% | Distribution (dose/g) (Rattus norvegicus [10]): 0.25% | Distribution (dose/g) (Rattus norvegicus [11]): 2.38% | Distribution (dose/g) (Rattus norvegicus [12]): 0.76% | Distribution (dose/g) (Rattus norvegicus [13]): 0.44% | Distribution (dose/g) (Rattus norvegicus [14]): 0.22% | Distribution (dose/g) (Rattus norvegicus [15]): 0.72% | Distribution (dose/g) (Rattus norvegicus [16]): 4.08% | Distribution (dose/g) (Rattus norvegicus [17]): 0.92% | Distribution (dose/g) (Rattus norvegicus [18]): 0.49% | Distribution (dose/g) (Rattus norvegicus [19]): 0.69% | Distribution (dose/g) (Rattus norvegicus [20]): 0.25% | Distribution (dose/g) (Rattus norvegicus [21]): 0.24% and 0.19% | Distribution (dose/g) (Rattus norvegicus [22]): 0.4% | Distribution (dose/g) (Rattus norvegicus [23]): 0.59% | Distribution (dose/g) (Rattus norvegicus [24]): 0.34% | Distribution (dose/g) (Rattus norvegicus [25]): 2.72% | Distribution (dose/g) (Rattus norvegicus [26]): 0.23% | Distribution (dose/g) (Rattus norvegicus [27]): 0.74% | Distribution (dose/g) (Rattus norvegicus [28]): 0.81% | Distribution (dose/g) (Rattus norvegicus [29]): 0.74% | Distribution (dose/g) (Rattus norvegicus [30]): 3.04% | Distribution (dose/g) (Rattus norvegicus [31]): 0.64% | Distribution (dose/g) (Rattus norvegicus [32]): 0.77% | Distribution (dose/g) (Rattus norvegicus [33]): 1.21%

Source: ChEMBL document CHEMBL1136726, “Synthesis and characterization of iodine-123 labeled 2beta-carbomethoxy-3beta-(4'-((Z)-2-iodoethenyl)phenyl)nortropane. A ligand for in vivo imaging of serotonin transporters by single-photon-emission tomography” (J Med Chem, 2003)
